Measured values published in ChEMBL document CHEMBL3525971 (Drug Metab Dispos, 2011).

How the values were obtained:
[1] = Tmax in castrated pig plasma withdrawn from femoral vein at 0.8 mg/kg administered as intrajejunal dose by UPLC-tandem mass spectrometry; type: ADME, organism-based, Sus scrofa; design: dose 0.8 mg/kg; settings: male
Outline: (§1)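 Portal, hepatic and femoral vein plasma sampled over 6 h and assayed by UPLC-MS/MS. Tmax read directly from the profiles. Terminal t1/2 calculated as ln2/λz by non- or compartmental analysis; values below LLOQ after Cmax excluded.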

[2] = Tmax in castrated pig plasma withdrawn from hepatic vein at 0.8 mg/kg administered as intrajejunal dose by UPLC-tandem mass spectrometry; type: ADME, organism-based, Sus scrofa; design: dose 0.8 mg/kg; settings: male; outline: as §1
[3] = Tmax in castrated pig plasma withdrawn from portal vein at 0.8 mg/kg administered as intrajejunal dose 20 mins after ketoconazole administration by UPLC-tandem mass spectrometry; type: ADME, organism-based, Sus scrofa; design: dose 0.8 mg/kg; settings: male; outline: as §1
[4] = Biliary excretion in castrated pig assessed as unchanged drug level at 0.2 mg/kg, iv measured during 6 hrs sampling by UPLC-tandem mass spectrometry; type: ADME, organism-based, Sus scrofa, Bile; design: dose 0.2 mg/kg, route intravenous; settings: in vivo
[5] = Tmax in castrated pig plasma withdrawn from femoral vein at 0.8 mg/kg administered as intrajejunal dose 20 mins after ketoconazole administration by UPLC-tandem mass spectrometry; type: ADME, organism-based, Sus scrofa; design: dose 0.8 mg/kg; settings: male; outline: as §1
[6] = Apparent half-life of the terminal disposition phase in castrated pig plasma withdrawn from hepatic vein at 0.2 mg/kg, iv by UPLC-tandem mass spectrometry; type: ADME, organism-based, Sus scrofa; design: dose 0.2 mg/kg, route intravenous; settings: male, read-out: t1/2 lambda z (converted)
Outline: (§2)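 Where ketoconazole was co-dosed, it was given at 10 mg/kg at the same jejunal site 20 min before. Plasma protein-precipitated with acetonitrile and analysed by UPLC-MS/MS (finasteride-d9). AUC0-6h, Cmax and t1/2 (ln2/λz) were derived by non- or compartmental analysis.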

[7] = AUC (0 to 6 hrs) in castrated pig plasma withdrawn from portal vein at 0.8 mg/kg administered as intrajejunal dose by UPLC-tandem mass spectrometry; type: ADME, organism-based, Sus scrofa; design: time < 6 hr, dose 0.8 mg/kg; settings: male; outline: as §2
[8] = Cmax in castrated pig bile at 0.8 mg/kg administered as intrajejunal dose by UPLC-tandem mass spectrometry; type: ADME, organism-based, Sus scrofa; design: dose 0.8 mg/kg; settings: male
[9] = AUC (0 to 6 hrs) in castrated pig plasma withdrawn from femoral vein at 0.2 mg/kg, iv by UPLC-tandem mass spectrometry; type: ADME, organism-based, Sus scrofa; design: time < 6 hr, dose 0.2 mg/kg, route intravenous; settings: male; outline: as §2
[10] = Terminal half life in castrated pig plasma withdrawn from femoral vein at 0.8 mg/kg administered as intrajejunal dose 20 mins after ketoconazole administration by UPLC-tandem mass spectrometry; type: ADME, organism-based, Sus scrofa; design: dose 0.8 mg/kg; settings: male, read-out: beta t1/2 (converted); outline: as §1
[11] = AUC (0 to 6 hrs) in castrated pig bile at 0.8 mg/kg administered as intrajejunal dose by UPLC-tandem mass spectrometry; type: ADME, organism-based, Sus scrofa; design: time < 6 hr, dose 0.8 mg/kg; settings: male
[12] = Renal clearance in castrated pig at 0.8 mg/kg, administered as intrajejunal dose 20 mins after ketoconazole administration by UPLC-tandem mass spectrometry; type: ADME, organism-based, Sus scrofa, Kidney; design: dose 0.8 mg/kg; settings: male, in vivo
Outline: (§3)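 Urine collected 0-360 min into a closed bag, weighed and frozen at -20°C. […] Doses: iv 0.2 mg/kg bolus via central vein catheter (n=3), or ij 0.8 mg/kg alone or 20 min after ij ketoconazole 10 mg/kg (n=5). Renal clearance derived from the amount excreted in urine over 0-6 h.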

[13] = Renal clearance in castrated pig at 0.8 mg/kg, administered as intrajejunal dose by UPLC-tandem mass spectrometry; type: ADME, organism-based, Sus scrofa, Kidney; design: dose 0.8 mg/kg; settings: male, in vivo; outline: as §3
[14] = Cmax in castrated pig plasma withdrawn from portal vein at 0.8 mg/kg administered as intrajejunal dose by UPLC-tandem mass spectrometry; type: ADME, organism-based, Sus scrofa; design: dose 0.8 mg/kg; settings: male; outline: as §2

Tmax [1]: 54 min
Tmax [2]: 30 min
Tmax [3]: 18 min
Tmax [5]: 1.5 h
half-life [6]: 186 min
AUC(0-t) at 6 h [7]: 2.9 µM·h
Cmax [8]: 1300 nM
AUC(0-t) at 6 h [9]: 1.2 µM·h
half-life [10]: 240 min
AUC(0-t) at 6 h [11]: 2.5 µM·h
CL renal at 20 min [12]: 8.64 mL/day/kg
CL renal [13]: 7.2 mL/day/kg
Cmax [14]: 2600 nM
Compound: CC(C)(C)NC(=O)[C@H]1CC[C@H]2[C@@H]3CC[C@H]4NC(=O)C=C[C@]4(C)[C@H]3CC[C@]12C [FINASTERIDE]
Ae [4]: 0.032 µmol
